Our source for the IC50 values is publication PMC2925318 (Tetrahedron, 2010).

For orientation: IC50 means the midpoint of a concentration-inhibition curve.

For the experiment, the target named is Concanavalin A (Con A) (Canavalia ensiformis, UniProt P02866). The format is binding. The method, boiled down: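 Gold chip with mixed carboxyl/hydroxyl dithiol monolayer, aminoethoxyethyl mannoside coupled by EDC/NHS; hydroxyl-only reference flowcell. Con A (2 μM monomer) mixed 1:1 with test compound, equilibrated ≥1 h, then injected at 10 μL/min in 10 mM PBS pH 7.4, 25 °C. Methyl-mannose/HCl regeneration. Glycodendrimers run in triplicate, 2-fold series 50 μg/mL–39 ng/mL. Double-referenced equilibrium responses were fitted to a four-parameter logistic to give IC50.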
Chain of Concanavalin A (Con A) (P02866 164-281 limits assumed): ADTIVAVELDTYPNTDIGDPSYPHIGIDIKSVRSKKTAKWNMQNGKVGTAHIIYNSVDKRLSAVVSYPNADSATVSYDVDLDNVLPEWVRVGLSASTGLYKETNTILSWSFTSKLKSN
Chain of Concanavalin A (Con A) (P02866 30-148 limits assumed): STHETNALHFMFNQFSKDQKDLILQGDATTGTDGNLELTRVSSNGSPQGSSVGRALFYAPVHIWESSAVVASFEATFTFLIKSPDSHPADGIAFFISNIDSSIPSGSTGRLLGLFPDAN

The molecule `CO[C@H]1O[C@H](CO)[C@@H](O)[C@H](O)[C@@H]1O` [Methyl mannose] gave an IC50 of 240 µM.
